# Published values gathered from unrelated publications.
# Protocols differ between the studies behind these lines.
# Matrix: plasma
Compound,host,route,dose,setting,quantity,result
CCc1cc(C(=O)NC)c2nccc(N3CCc4c(cc(Cn5ccnc5)cc4-c4cn(C)nc4C(F)(F)F)C3=O)c2c1,male Sprague-Dawley rat,oral,100 mg/kg,single dose,AUC(0-t),37200 ng·h/mL
N#Cc1[nH]nnc1-c1cccc(-c2cc(F)cc(C(F)(F)F)c2)c1,male Sprague-Dawley rat,oral,10 mg/kg,,AUC,68200 ng·h/mL
N#Cc1ccc(Nc2nc(N)cc(Oc3c(F)cc(-c4ccc(C#N)cc4)cc3F)n2)cc1,Sprague-Dawley rat,oral,5 mg/kg,,AUC,100 ng·h/mL
Cl.Clc1ccc2c(c1)nc(N1CCNCC1)n2Cc1ccccc1,rat,oral,5 mg/kg,,AUC,1.5 µM·h
N#Cc1[nH]nnc1-c1cc(Cl)cc(/C=C/c2cccc(C(F)(F)F)c2)c1,male Sprague-Dawley rat,oral,10 mg/kg,,AUC,16700 ng·h/mL
CC[C@H](C)[C@H](NC(=O)[C@H](Cc1ccccc1)NC(=O)[C@H](CCC(=O)O)NC(=O)[C@H](CCCNC(=N)N)NC(=O)[C@H](C)NC(=O)[C@H](C)NC(=O)[C@H](CCC(N)=O)NC(=O)[C@H](CCC(=O)O)NC(=O)[C@H](CCC(=O)O)NC(=O)[C@H](CC(C)C)NC(=O)[C@H](Cc1ccc(O)cc1)NC(=O)[C@H](CO)NC(=O)[C@H](CO)NC(=O)[C@@H](NC(=O)[C@H](CC(=O)O)NC(=O)[C@H](CO)NC(=O)[C@@H](NC(=O)[C@H](Cc1ccccc1)NC(=O)[C@@H](NC(=O)CNC(=O)[C@H](CCC(=O)O)NC(=O)[C@H](C)NC(=O)CCc1c[nH]cn1)[C@@H](C)O)[C@@H](C)O)C(C)C)C(=O)N[C@@H](C)C(=O)N[C@@H](Cc1c[nH]c2ccccc12)C(=O)N[C@@H](CC(C)C)C(=O)N[C@H](C(=O)N[C@@H](CCCNC(=N)N)C(=O)NCC(=O)N[C@@H](CCCNC(=N)N)C(=O)N[C@@H](CCCCNC(=O)COCCOCCNC(=O)COCCOCCNC(=O)CC[C@H](NC(=O)CCCCCCCCCCCCCCCCC(=O)O)C(=O)O)C(=O)O)C(C)C,rat,subcutaneous,20 nmol/kg,,AUC,1.98 µM·h
C=CC(=O)N1CC2CC(n3nc(-c4ccc(C(=O)Nc5ccccn5)cc4)c4c(N)ncnc43)CC2C1 (centres unmarked),male Wistar rat,oral,300 mg/kg,,AUC(0-t),80700 ng·h/mL
Cc1noc(-c2cc3cc(-c4nc(C(=O)NCc5ccncc5)[nH]c4C)ccc3[nH]2)n1,Sprague-Dawley rat,oral,10 mg/kg,,AUC,11.1 µM·h
CCOC(=O)[C@@]12C[C@@H]1[C@@H](n1ccc3c(NC)nc(C#Cc4ccc(Cl)s4)nc31)[C@H](O)[C@@H]2O,male Sprague-Dawley rat,intravenous,0.5 mg/kg,,AUC(0-inf),31.1 ng·h/mL
COc1cc2c3c(n(CCCN4CCOCC4)c(=O)c2cc1OC)-c1cc2c(cc1C3=O)OCO2,female Fischer 344 rat,intravenous,24 mg/m²,single dose,AUC(0-inf),806 ng·h/mL
CCNC(=O)c1nc(-c2ccc3[nH]c(-c4nc(C)no4)cc3c2)c(C)[nH]1,Sprague-Dawley rat,oral,10 mg/kg,,AUC,10.3 µM·h
